Source: PubChem (The Scripps Research Institute Molecular Screening Center)
In the library only some 1.9% were active in any assay of this set; here they are far more common.
PLC-beta3 inh: PLC-beta3 (human) inhibition, primary screen; 370,000 compounds, 0.18% hits; AID 720704; inhibition, % at 12.2 µM; Q01970; Purified PLC-beta3, fluorogenic substrate, fluorescence; in the data active means inhibition above about 11%
Target sequence (Q01970 whole entry, looked up): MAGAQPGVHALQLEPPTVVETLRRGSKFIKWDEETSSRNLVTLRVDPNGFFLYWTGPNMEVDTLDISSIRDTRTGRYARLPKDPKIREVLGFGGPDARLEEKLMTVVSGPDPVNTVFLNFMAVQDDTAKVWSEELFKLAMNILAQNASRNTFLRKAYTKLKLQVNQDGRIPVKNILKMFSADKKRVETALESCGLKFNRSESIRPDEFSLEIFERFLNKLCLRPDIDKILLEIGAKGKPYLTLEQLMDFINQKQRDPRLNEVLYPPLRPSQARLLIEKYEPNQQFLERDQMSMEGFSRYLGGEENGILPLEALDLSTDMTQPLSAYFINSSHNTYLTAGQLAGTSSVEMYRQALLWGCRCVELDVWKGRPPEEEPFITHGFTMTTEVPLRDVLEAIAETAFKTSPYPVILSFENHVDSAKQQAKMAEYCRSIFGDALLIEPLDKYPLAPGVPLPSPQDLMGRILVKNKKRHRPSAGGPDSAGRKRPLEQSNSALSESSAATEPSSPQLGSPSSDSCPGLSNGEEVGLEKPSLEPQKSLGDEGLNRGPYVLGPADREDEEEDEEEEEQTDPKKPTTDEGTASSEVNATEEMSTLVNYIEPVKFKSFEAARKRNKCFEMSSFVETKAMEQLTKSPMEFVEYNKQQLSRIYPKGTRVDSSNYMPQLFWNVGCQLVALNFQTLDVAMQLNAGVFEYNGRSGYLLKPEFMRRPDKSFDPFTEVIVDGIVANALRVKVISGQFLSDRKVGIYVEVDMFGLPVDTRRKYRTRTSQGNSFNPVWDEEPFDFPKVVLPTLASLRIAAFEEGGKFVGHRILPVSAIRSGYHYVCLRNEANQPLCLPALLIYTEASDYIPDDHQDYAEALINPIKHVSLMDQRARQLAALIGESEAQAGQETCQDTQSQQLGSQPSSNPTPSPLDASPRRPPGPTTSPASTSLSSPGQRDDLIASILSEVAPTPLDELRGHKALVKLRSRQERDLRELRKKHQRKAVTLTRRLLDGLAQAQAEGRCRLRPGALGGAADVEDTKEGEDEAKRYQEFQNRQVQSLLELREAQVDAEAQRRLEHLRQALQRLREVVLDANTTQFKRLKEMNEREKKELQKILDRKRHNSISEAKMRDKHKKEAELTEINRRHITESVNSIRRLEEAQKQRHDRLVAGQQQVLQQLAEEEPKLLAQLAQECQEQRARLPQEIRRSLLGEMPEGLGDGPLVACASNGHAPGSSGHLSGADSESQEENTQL
TbMetRS inhib: blocks T. brucei methionyl-tRNA synthetase activity; purified T. brucei MetRS, ATP depletion, Kinase-Glo luminescence; inhibition, % at 11.9 µM; 360,000 compounds, 0.4% hits; AID 624268;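 active means inhibition above a per-plate cutoff of the control wells' mean inhibition plus 3 SD, cut at about 5.5% in these data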
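Test system – parasite MetRS enzyme · Reagent – substrates ATP, L-methionine and bulk Escherichia coli tRNA · Doses – 11.9 µM compound single dose, 0.9% DMSO · Times – 15 min enzyme-compound preincubation, 2 h reaction, 10 min detection, 25 °C · Signal – Kinase-Glo luminescence, ATP depletion format · Controls – DMSO-only wells as low control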
sPLA2-III inh: Blocks human group III sPLA2 activity; Q9NZ20; QFRET BODIPY PC-A2 liposome hydrolysis, fluorescence; inhibition, % at 12.2 µM; 370,000 compounds, 0.56% hits;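 active means inhibition above mean plus 3 SD of compounds lying within the high and low control bounds, cut at about 19% in these data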
PLCg1 inh: PLC-gamma1 (human) inhibition, primary screen. P19174. purified PLC-gamma1, fluorogenic substrate, fluorescence. inhibition, % at 12.2 µM. 370,000 compounds, 0.84% hits. AID 720700
DAGLB inhibitor: diacylglycerol lipase beta (human) inhibition. AID 504411. HEK293T DAGLB membrane lysate, EnzChek fluorogenic substrate. inhibition, % at 5.17 µM. 340,000 compounds, 0.059% hits; in the data active means inhibition above about 34%
PLCg1 ctr: PLC-gamma1 inhibition, counter-screen for PLC-beta3 hits | AID 743258 | shares compounds with PLCg1 inh | inhibition, % at 12.3 µM | 3,300 compounds, 3.1% hits | purified PLC-gamma1, fluorogenic substrate, fluorescence
PLCbeta3 conf: confirmation of human PLC-beta3 inhibitors. shares compounds with PLCg1 inh. purified PLC-beta3, fluorogenic substrate fluorescence. inhibition, % at 12.3 µM. 3,300 compounds, 1% hits. AID 743261; in the data active means inhibition above about 11%
A number is an active result; n = inactive; x = no result given. Unless noted, no stated cut-off is given here; in the data, active means inhibition above about 9.5%; inactive means the rest.

SMILES	PLC-beta3 inh	TbMetRS inhib	sPLA2-III inh	PLCg1 inh	DAGLB inhibitor	PLCg1 ctr	PLCbeta3 conf
CC(CNC(=O)c1cc(Cl)ccc1[N+](=O)[O-])NC(=O)c1cc(Cl)ccc1[N+](=O)[O-] (stereo not given)	n	n	n	11	n	n	n
COc1cccc(N(C)C(=O)[C@@H](C)[C@@H](O)c2ccc(C(C)=O)cc2)c1	n	x	n	n	x	x	x
Nn1c(SCC(=O)Nc2cc(C(F)(F)F)ccc2Cl)nnc1-c1n[nH]c2c1CCC2	n	x	n	n	x	x	x
Cc1cc(C)cc(NC(=O)C2(c3cccs3)CCOCC2)c1	n	n	n	9.8	n	n	n
O=C(NC(=S)Nc1ccc(S(=O)(=O)Nc2nccs2)cc1)c1ccccc1	n	n	n	n	n	x	x
CCOc1ccc(CCNC(=O)CCn2cccc2)cc1OCC	n	n	n	11.2	n	n	n
Cc1cc2n(n1)SC(Nc1ccc(F)cc1)N2 (stereo not given)	n	n	n	10.4	n	n	n
C(=N\Nc1nncc2ccccc12)/c1cccnc1	n	x	n	n	x	x	x
Cc1ccc(C(NC(=O)C(C)C)c2cc([N+](=O)[O-])c3cccnc3c2O)cc1 (stereo not given)	n	n	n	n	n	x	x
COc1ccc(S(=O)(=O)NCc2ccc(C(=O)NCCN(C)Cc3ccccc3)cc2)cc1	n	n	n	9.8	x	n	n
CN(CC(=O)Nc1ccc(F)c(F)c1F)C1CCCCC1	n	n	n	10.5	n	n	n
CCn1c2ccccc2c2cc(NC(=O)COC(=O)c3cc(F)ccc3F)ccc21	n	x	n	n	x	x	x
C/C(CC(=O)NC1CCCC1)=N\NC(=O)c1ccc([N+](=O)[O-])c(Cl)c1	n	n	n	14.4	n	n	n
COc1ccc(C(=O)Nc2cc(Cl)c(Br)cc2C(=O)O)cc1	n	x	n	n	x	x	x
CCN1CCN(CC2CC3C=CC2C3)CC1 (stereo not given)	n	n	n	n	n	x	x
Nc1nc2c(ncn2[C@@H]2O[C@H](C(=O)NCC3CCCCC3)[C@@H](O)[C@H]2O)c(=O)[nH]1	n	x	n	n	x	x	x
COC(=O)c1nnn(CC(=O)NC(=O)Nc2ccc(F)cc2)c1C(=O)OC	n	n	n	n	n	x	x
COc1cccc(C2c3c(ncn(-c4ccccc4)c3=N)Oc3ccc4ccccc4c32)c1OC (stereo not given)	n	x	n	n	x	x	x
O=C(NCc1ccccc1)C1=C[C@@H](c2ccccc2)C[C@@H](OCc2ccc(CO)cc2)O1	n	n	n	n	n	x	x
O=C(O)c1cc2c(cc1Cl)N1CCCCCC1=NS2(=O)=O	n	n	n	19.2	n	n	n
O=C(NNC(=O)c1ccc(F)cc1)c1ccncc1	n	n	n	11	n	n	n
O=C(O)CCNC(=O)c1ccc(Br)o1	n	n	n	12.1	n	n	n
O=Cc1cc(N=Nc2ccc(S(=O)(=O)O)cc2)ccc1O	n	n	n	14	n	16	n
Cc1ccn(CC(=O)N2CCCC(C(=O)c3cccc4ccccc34)C2)n1 (stereo not given)	n	n	n	n	n	x	x
COCCN1C(=O)Cc2c1nc(N)c1c(N)nc(N3CCN(c4ccc(F)cc4)CC3)c(C#N)c21	n	n	n	n	n	x	x
SMILES	PLC-beta3 inh	TbMetRS inhib	sPLA2-III inh	PLCg1 inh	DAGLB inhibitor	PLCg1 ctr	PLCbeta3 conf
COC(=O)c1cc2c(c3c4cc(F)ccc4n(S(=O)(=O)c4ccccc4)c13)C(=O)N(Cc1ccccc1)C2	n	x	n	n	x	x	x
CCCNC(=O)C(Cc1ccc(OC)cc1)NC(=O)c1ccc(Cl)cc1 (stereo not given)	n	n	n	13.1	n	n	n
CN(CC(=O)Nc1ccc(F)c(F)c1F)C(=O)C1CCCCC1	n	n	n	n	n	x	x
COC(=O)c1cc2c(cc1Cl)N1CCCCCC1=NS2(=O)=O	n	n	n	n	n	x	x
CN1CCCCC(NC(=O)c2cccc(F)c2)C1=O (stereo not given)	n	x	n	n	x	x	x
O=C1NC[C@H](Cc2ccccc2)N(C[C@@H]2CCCN2C[C@H](Cc2ccccc2)N2C[C@H](Cc3ccccc3)N(CC3CCCCC3)C(=O)C2=O)C1=O	n	n	n	n	x	x	x
O=C(CSc1nnc(Cc2ccccc2)n1-c1cccc(Cl)c1)NNC(=O)Cc1ccccc1	n	n	n	10	n	n	n
Cc1ccc2c(c1)C(=O)C(=O)N2CCCOc1ccccc1C	n	n	n	n	n	x	x
COC(=O)C1=C(C)N(Cc2ccccc2)C(=NCc2cccc(C(F)(F)F)c2)N[C@H]1c1cccc(F)c1	n	n	n	13	n	n	n
CC(C)(C)OC(=O)N1CCC(NC(=O)c2nc[nH]c2C(=O)NC2CCN(C(=O)OC(C)(C)C)CC2)CC1	n	n	n	n	n	x	x
Cc1cc(NC(=O)CSc2cn(CC(=O)N(C(C)C)C(C)C)c3ccccc23)no1	n	n	n	11.6	n	n	n
CC1(CC(=O)N/N=C/c2cc([N+](=O)[O-])c(O)cc2O)OCCO1	n	n	n	9.6	x	13	n
CCCCOCCCNC(=O)C[C@@H]1C(=O)N(Cc2ccc(OC)cc2)/C2=C/CCCCC[C@@]21C(=O)OCC	n	x	n	n	x	x	x
Cc1ncc(C[n+]2csc(CCOC(=O)CC3C4CC5CC(C4)CC3C5)c2C)c(N)n1 (stereo not given)	n	n	n	9.8	n	n	n
CCn1cc(C(=O)O)c(=O)c2cnc(N3CCN(C(=S)NC(=O)c4ccc(Cl)cc4Cl)CC3)nc21	n	n	n	10.0	n	n	n
CC(C)(C)S(=O)(=O)N1C[C@@H]2CC(=O)C(CCO)=C2[C@H]1CCO	n	x	n	n	x	x	x
Cc1[nH]c2ccccc2c1C(=O)CSC(=S)N1CCCCC1	n	n	n	15.4	n	n	n
N/C(=N\OC(=O)CCc1ccccc1)c1ccc(Br)cc1	n	n	n	n	n	x	x
O=C(O)CCCNC(=O)CCCNC(=O)C(c1ccccc1)c1ccccc1	n	n	n	n	n	x	x
CC1CCC(C(C)C)C(OC(=O)C[n+]2cc(-c3ccc(Cl)cc3)n3c2CCC3)C1 (stereo not given)	n	n	n	9.9	n	n	n
CCOC(=O)c1ccc2ncc(C(=O)OCC)c(NCCCN3CCOCC3)c2c1	n	n	n	n	n	x	x
CCN1C/C(=C\c2cccc([N+](=O)[O-])c2)C(=O)/C(=C/c2cccc([N+](=O)[O-])c2)C1	n	n	n	12.5	n	n	n
O=C(c1ccc(F)cc1Cl)N1CCCC(c2nc(-c3cccs3)no2)C1 (stereo not given)	n	x	n	n	x	x	x
COc1ccc(CNC(=O)CCn2c(C)csc2=O)cc1	n	n	n	11	n	n	n
